ChEMBL document CHEMBL5096187, “Efficient Synthesis and Bioevaluation of Novel Dual Tubulin/Histone Deacetylase 3 Inhibitors as Potential Anticancer Agents” (J Med Chem, 2021)

Tests used:
Histone deacetylase 1 = Histone deacetylase 1 (Homo sapiens, UniProt Q13547); assay: Inhibition of full length recombinant human HDAC1 (1 to 482 residues) expressed in Baculovirus system using Ac-Leu-Gly-Lys (Ac)-AMC as substrate pretreated for 5 mins followed by substrate addition and measured after 30 mins
[1] = Nephrotoxicity in C57BL/6 mouse assessed as effect on urea level in serum; format: toxicity; conditions: in vivo
B16-F10 [2] = assay: Induction of apoptosis in mouse B16-F10 cells assessed as viable cells at 25 nM incubated for 48 hrs by Annexin V-FITC/PI analysis (reference value: 98.3 %); format: functional; conditions: read-out: Activity
A549 = assay: Antiproliferative activity against human A549 cells assessed as inhibition of cell viability measured for 48 hrs by microplate reader based CCK-8 assay; format: functional; conditions: A549, 48 h
B16-F10 [3] = assay: Antiproliferative activity against mouse B16-F10 cells assessed as inhibition of cell viability measured for 48 hrs by microplate reader based MTT assay; format: functional; conditions: B16-F10, 48 h
Summary of the method: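 Cells grown in RPMI-1640 with 10% FBS and seeded at 5000 cells/well. After overnight attachment, compound was added in medium with 0.1% DMSO for 48 h at 37 °C. Read-out was MTT for HCT-116, B16-F10 and A549, and CCK-8 for Jurkat (0.5 mg/mL, 4 h), with absorbance at 570 nm. IC50 from nonlinear regression; at least three independent experiments.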

[4] = Hepatotoxicity in C57BL/6 mouse assessed as effect on ALT level in serum; format: toxicity
[5] = Cardiotoxicity in C57BL/6 mouse ssessed as effect on heart rate by ECG analysis; format: toxicity
Summary of the method: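 Mice aged 6–8 weeks dosed by intragastric gavage once daily for 14 days; ECG and heart rate recorded on a PowerLab system.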

[6] = Toxicity in C57BL/6 mouse allografted with mouse B16-F10 cells assessed as morphological abnormalities in kidney at 10 mg/kg, ip administered for 14 days by H and E staining based analysis; format: organism-based; conditions: in vivo, 336 h, time 14 day
Summary of the method: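 C57BL/6 mice with subcutaneous B16-F10 allografts, n = 8 per group, given i.p. injections once daily for 14 days. Single agents at 10 mg/kg; combination at 5 + 5 mg/kg. Vehicle: ethanol/polyoxyethylene castor oil/saline 1.25:1.25:7.5. Liver and kidney fixed in 4% paraformaldehyde, paraffin-embedded, H&E stained and examined by microscopy.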

B16-F10 [7] = assay: Antimigratory activity against mouse […] cells assessed as reduction in wound closure measured up to 24 hrs by scratch wound healing assay; format: functional, cell-based; conditions: dose 25-100 nM, DDE = dose-dependent effect
Summary of the method: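 B16-F10 cells seeded overnight; confluent monolayers scratched with a pipette tip and rinsed twice with medium to clear debris. Cells treated with compound for 24 h against a DMSO control. Phase-contrast images taken at 0 and 24 h. Migration distance into the wound, or scratch length, measured by hand. n = 3.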

B16-F10 [8] = assay: Inhibition of colony formation in mouse B16-F10 cells assessed as reduction in number of colonies incubated for 24 hrs; format: functional, cell-based; conditions: dose 25-100 nM, DDE = dose-dependent effect
Summary of the method: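 1000 B16-F10 cells seeded and cultured 24 h at 37 °C, then exposed to compound for 24 h. Medium was then replaced and cells grown 10–14 days. Colonies fixed with 4% paraformaldehyde for 30 min, stained with 0.1% crystal violet for 15 min, and counted; n = 3 versus DMSO.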

B16-F10 [9] = assay: Induction of apoptosis in mouse B16-F10 cells assessed as early apoptotic cells at 50 nM incubated for 48 hrs by Annexin V-FITC/PI analysis (reference value: 1.68 %); format: functional
Tubulin (Sus scrofa) = Tubulin (Sus scrofa) (UniProt P02554+P02550); assay: Inhibition of pig brain tubulin polymerization at 10 uM measured after 20 mins by spectrometric method relative to control
Summary of the method: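 Pig brain tubulin was purified by three assembly/disassembly cycles and then phosphocellulose chromatography. Compound at 10 μM in PEM buffer with 1 mM GTP and 5% glycerol at 37 °C. Polymerization followed at 340 nm; inhibition taken at 20 min versus vehicle control.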

B16-F10 [10] = assay: Antitumor activity against mouse B16-F10 cells allografted in C57BL/6 mouse assessed as tumor growth inhibition at 10 mg/kg, ip administered for 14 days; format: functional; conditions: B16-F10, 336 h, time 14 day, read-out: TGI
Summary of the method: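 C57BL/6 mice were inoculated subcutaneously with 3×10⁵ B16-F10 cells in PBS and randomized (n = 8). Drugs in ethanol/polyoxyethylene castor oil/saline (1.25:1.25:7.5) or vehicle alone were given i.p. once daily for 14 days. Mice were sacrificed at day 14 and tumors weighed; TGI(%) = [1 − Wt/Wv] × 100 using mean tumor weights.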

B16-F10 [11] = assay: Induction of cell cycle arrest in mouse B16-F10 cells assessed as accumulation of cells in G2/M phase at 50 nM measured after 48 hrs by PI/RNaseA staining based flow cytometry analysis (Rvb= 5.76%); format: functional
[12] = In vivo inhibition of HDAC in tumor of mouse B16-F10 cells xenografted in C57BL/6 mouse assessed as increase in acetylated histone-H3 expression by […] immunohistochemistry method; format: functional; design: scale not given: the % may be the effect or the level left
Summary of the method: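 Tumors from the 14-day i.p. B16-F10 study were formalin-fixed and paraffin-embedded. Sections were deparaffinized, treated with 3% H2O2, and antigen-retrieved at pH 9 and 80 °C overnight. Blocked with milk, incubated with anti-Ac-H3 at 4 °C overnight, then IgG secondary and hematoxylin counterstain. Ac-H3-positive ratio quantified from images.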

Histone deacetylase 8 = biological target: T1, Histone deacetylase 8 (Homo sapiens, UniProt Q9BY41); assay: Inhibition of full length C-terminal his-tagged human recombinant HDAC8 ([…]) expressed in baculovirus in Sf9 insect cells using Ac-Leu-Gly-Lys (Tfa)-AMC as substrate pretreated for 5 mins followed by substrate addition and measured after 30 mins
T1 sequence (Q9BY41 whole entry): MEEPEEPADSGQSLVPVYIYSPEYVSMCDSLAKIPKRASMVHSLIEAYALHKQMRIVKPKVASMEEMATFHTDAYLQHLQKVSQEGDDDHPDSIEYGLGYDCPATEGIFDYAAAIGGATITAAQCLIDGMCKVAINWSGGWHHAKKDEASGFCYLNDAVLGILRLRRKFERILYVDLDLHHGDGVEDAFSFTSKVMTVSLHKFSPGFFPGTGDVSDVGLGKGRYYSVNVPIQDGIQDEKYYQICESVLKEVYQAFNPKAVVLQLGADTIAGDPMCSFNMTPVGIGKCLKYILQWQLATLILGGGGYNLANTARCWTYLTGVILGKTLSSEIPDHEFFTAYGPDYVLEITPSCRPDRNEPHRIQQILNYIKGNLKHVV

B16-F10 [13] = assay: Induction of apoptosis in mouse B16-F10 cells assessed as necrotic cells at 50 nM incubated for 48 hrs by Annexin V-FITC/PI analysis (reference value: 0.012 %); format: functional
B16-F10 [14] = assay: Induction of cell cycle arrest in mouse B16-F10 cells assessed as accumulation of cells in G2/M phase at 25 nM measured after 48 hrs by PI/RNaseA staining based flow cytometry analysis (Rvb= 5.76%); format: functional

Sequence of Histone deacetylase 1 (Q13547 whole entry, the tested form may be a part): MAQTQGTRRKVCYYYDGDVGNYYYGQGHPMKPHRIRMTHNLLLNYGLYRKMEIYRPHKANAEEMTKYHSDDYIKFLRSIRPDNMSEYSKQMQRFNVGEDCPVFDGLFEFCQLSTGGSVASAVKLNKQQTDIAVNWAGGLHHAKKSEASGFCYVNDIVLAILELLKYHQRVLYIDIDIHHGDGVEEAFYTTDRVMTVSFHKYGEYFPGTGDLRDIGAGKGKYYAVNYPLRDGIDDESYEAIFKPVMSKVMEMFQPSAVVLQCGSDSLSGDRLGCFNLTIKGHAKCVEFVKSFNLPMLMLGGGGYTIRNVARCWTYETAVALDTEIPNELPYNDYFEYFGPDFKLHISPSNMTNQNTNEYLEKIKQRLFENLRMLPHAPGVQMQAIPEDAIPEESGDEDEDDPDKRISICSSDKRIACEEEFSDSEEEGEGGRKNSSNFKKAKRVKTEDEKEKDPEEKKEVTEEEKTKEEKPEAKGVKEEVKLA
Sequence of Tubulin (Sus scrofa) (P02550 whole entry, looked up): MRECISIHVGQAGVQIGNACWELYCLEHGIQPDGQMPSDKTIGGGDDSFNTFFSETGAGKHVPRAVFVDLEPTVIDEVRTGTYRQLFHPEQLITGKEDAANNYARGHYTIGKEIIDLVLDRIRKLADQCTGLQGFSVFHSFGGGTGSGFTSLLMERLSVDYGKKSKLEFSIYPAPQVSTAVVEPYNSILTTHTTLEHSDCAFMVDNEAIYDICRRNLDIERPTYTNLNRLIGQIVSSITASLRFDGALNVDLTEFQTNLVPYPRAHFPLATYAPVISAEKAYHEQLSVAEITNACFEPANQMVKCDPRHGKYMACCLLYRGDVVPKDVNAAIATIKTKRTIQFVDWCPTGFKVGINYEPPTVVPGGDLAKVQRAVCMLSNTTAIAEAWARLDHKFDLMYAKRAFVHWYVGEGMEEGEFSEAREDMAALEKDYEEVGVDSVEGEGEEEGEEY
Sequence of Tubulin (Sus scrofa) (P02554 whole entry, looked up): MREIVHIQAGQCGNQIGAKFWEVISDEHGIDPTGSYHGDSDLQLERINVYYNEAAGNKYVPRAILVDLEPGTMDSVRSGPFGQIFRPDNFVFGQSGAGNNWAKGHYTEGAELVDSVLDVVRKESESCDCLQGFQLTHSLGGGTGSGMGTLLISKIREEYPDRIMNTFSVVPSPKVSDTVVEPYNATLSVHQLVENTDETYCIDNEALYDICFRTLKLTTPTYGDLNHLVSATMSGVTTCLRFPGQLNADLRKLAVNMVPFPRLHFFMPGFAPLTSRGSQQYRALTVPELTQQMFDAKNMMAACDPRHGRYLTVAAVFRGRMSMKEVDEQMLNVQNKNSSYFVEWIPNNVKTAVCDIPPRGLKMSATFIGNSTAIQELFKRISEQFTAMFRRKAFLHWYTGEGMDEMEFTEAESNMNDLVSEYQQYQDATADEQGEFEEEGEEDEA

IC50 (Histone deacetylase 1): 9.04 µM
IC50 (A549): 140 nM
IC50 (B16-F10 [3]): 70 nM
inhibition (Tubulin (Sus scrofa)): 70%
IC50 (Histone deacetylase 8): 11.6 µM
Structure (SMILES): COc1cc(C(=O)c2csc(-c3ccc(NC(=O)CCCC(=O)Nc4ccccc4N)cc3)n2)cc(OC)c1OC
Activity [1]: Non-Toxic
viability at 0.025 µM (B16-F10 [2]): 89.1%
Activity [4]: Non-Toxic
Activity [5]: Non-Toxic
Activity [6]: Non-Toxic
Activity (B16-F10 [7]): Dde
Activity (B16-F10 [8]): Dde
Activity (B16-F10 [9]): 7.09%
inhibition in vivo at 10 mg/kg (B16-F10 [10]): 70%
Activity (B16-F10 [11]): 66.32%
Activity [12]: 36.7%
Activity (B16-F10 [13]): 1.9%
Activity (B16-F10 [14]): 15.98%
